IC50 data for eight compounds are collected here from ChEMBL document CHEMBL3797186, “Single Residue Substitutions That Confer Voltage-Gated Sodium Ion Channel Subtype Selectivity in the NaV1.7 Inhibitory Peptide GpTx-1” (J Med Chem, 2016).

pIC50: −log10 of the molar value. Positions of bridges follow the written chain, without caps; N, C: chain ends. Non-standard residues stand in square brackets, D forms with d. Residues, ends and D or L forms follow the SMILES beside them. 1Nal = N[C@@H](Cc1cccc2ccccc12)C(=O)O

As usually defined, the pIC50 is the negative decadic logarithm of the IC50, by convention in mol/L.

Assay [1] deals with Sodium channel protein type 5 subunit alpha (Homo sapiens, UniProt Q14524). The experiment in a line: Inhibition of human Nav1.5 expressed in HEK293 cells assessed as inward peak current by ion-works quattro patch clamp electrophysiology method. The format is cell-based. The essentials:
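Stable HEK293 line expressing human NaV1.5, recorded by population patch clamp on the IonWorks Quattro.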

The target of assay [2] is Sodium channel protein type 9 subunit alpha (Homo sapiens, UniProt Q15858). Nature of the assay: Inhibition of human Nav1.7 expressed in HEK293 cells assessed as inward peak current by ion-works quattro patch clamp electrophysiology method. The format is cell-based. In general terms: In patch-clamp work, channel activity is measured electrically.
Sequence of Sodium channel protein type 9 subunit alpha (Q15858 whole entry): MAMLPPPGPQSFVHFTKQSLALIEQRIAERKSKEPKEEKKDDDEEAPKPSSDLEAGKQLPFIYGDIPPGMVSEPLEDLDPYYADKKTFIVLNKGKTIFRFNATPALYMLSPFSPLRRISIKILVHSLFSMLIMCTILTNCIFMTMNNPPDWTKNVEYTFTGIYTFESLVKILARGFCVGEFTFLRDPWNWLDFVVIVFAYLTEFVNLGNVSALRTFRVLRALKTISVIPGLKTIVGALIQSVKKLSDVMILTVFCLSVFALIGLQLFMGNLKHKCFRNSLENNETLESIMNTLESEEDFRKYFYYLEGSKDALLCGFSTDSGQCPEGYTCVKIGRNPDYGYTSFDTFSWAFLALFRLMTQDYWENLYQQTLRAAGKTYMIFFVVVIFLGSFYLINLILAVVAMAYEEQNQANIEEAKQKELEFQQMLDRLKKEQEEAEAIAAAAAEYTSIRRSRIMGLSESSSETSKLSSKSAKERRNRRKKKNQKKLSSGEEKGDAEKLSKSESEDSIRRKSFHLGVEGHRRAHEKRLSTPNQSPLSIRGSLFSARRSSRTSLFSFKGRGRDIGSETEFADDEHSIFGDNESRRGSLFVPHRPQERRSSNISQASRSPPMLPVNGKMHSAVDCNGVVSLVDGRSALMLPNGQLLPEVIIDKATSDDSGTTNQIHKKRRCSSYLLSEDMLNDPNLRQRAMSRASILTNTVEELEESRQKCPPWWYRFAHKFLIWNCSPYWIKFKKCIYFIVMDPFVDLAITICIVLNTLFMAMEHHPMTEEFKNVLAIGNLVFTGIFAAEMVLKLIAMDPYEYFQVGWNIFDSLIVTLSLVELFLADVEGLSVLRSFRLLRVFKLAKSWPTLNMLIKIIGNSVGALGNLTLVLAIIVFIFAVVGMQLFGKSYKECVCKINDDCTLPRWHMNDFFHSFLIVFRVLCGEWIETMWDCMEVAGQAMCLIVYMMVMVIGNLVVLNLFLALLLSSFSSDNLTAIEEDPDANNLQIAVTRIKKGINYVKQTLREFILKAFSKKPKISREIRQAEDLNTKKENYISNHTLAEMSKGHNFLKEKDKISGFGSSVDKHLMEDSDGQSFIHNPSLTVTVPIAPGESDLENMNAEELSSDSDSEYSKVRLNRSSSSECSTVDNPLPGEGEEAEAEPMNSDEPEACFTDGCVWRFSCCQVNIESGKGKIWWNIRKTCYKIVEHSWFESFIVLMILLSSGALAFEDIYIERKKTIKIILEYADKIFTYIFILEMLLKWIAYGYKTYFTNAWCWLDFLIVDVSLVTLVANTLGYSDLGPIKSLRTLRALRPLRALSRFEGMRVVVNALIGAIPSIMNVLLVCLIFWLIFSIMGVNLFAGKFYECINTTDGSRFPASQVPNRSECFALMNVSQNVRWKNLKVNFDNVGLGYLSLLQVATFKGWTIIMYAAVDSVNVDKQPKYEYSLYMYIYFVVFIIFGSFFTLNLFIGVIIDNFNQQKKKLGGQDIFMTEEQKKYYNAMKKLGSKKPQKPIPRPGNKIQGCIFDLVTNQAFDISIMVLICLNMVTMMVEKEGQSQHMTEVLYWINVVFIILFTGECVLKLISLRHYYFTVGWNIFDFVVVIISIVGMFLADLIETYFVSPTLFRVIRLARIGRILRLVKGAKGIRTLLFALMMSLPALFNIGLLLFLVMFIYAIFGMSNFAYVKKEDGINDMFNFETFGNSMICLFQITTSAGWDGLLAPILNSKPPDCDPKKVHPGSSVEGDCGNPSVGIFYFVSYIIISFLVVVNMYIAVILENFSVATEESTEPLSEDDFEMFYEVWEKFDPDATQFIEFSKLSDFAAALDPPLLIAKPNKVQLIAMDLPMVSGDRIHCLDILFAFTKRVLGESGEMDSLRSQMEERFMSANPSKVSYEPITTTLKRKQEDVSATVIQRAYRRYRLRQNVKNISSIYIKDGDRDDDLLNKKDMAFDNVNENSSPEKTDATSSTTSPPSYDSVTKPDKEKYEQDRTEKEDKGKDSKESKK

Sequence of Sodium channel protein type 5 subunit alpha (Q14524 whole entry): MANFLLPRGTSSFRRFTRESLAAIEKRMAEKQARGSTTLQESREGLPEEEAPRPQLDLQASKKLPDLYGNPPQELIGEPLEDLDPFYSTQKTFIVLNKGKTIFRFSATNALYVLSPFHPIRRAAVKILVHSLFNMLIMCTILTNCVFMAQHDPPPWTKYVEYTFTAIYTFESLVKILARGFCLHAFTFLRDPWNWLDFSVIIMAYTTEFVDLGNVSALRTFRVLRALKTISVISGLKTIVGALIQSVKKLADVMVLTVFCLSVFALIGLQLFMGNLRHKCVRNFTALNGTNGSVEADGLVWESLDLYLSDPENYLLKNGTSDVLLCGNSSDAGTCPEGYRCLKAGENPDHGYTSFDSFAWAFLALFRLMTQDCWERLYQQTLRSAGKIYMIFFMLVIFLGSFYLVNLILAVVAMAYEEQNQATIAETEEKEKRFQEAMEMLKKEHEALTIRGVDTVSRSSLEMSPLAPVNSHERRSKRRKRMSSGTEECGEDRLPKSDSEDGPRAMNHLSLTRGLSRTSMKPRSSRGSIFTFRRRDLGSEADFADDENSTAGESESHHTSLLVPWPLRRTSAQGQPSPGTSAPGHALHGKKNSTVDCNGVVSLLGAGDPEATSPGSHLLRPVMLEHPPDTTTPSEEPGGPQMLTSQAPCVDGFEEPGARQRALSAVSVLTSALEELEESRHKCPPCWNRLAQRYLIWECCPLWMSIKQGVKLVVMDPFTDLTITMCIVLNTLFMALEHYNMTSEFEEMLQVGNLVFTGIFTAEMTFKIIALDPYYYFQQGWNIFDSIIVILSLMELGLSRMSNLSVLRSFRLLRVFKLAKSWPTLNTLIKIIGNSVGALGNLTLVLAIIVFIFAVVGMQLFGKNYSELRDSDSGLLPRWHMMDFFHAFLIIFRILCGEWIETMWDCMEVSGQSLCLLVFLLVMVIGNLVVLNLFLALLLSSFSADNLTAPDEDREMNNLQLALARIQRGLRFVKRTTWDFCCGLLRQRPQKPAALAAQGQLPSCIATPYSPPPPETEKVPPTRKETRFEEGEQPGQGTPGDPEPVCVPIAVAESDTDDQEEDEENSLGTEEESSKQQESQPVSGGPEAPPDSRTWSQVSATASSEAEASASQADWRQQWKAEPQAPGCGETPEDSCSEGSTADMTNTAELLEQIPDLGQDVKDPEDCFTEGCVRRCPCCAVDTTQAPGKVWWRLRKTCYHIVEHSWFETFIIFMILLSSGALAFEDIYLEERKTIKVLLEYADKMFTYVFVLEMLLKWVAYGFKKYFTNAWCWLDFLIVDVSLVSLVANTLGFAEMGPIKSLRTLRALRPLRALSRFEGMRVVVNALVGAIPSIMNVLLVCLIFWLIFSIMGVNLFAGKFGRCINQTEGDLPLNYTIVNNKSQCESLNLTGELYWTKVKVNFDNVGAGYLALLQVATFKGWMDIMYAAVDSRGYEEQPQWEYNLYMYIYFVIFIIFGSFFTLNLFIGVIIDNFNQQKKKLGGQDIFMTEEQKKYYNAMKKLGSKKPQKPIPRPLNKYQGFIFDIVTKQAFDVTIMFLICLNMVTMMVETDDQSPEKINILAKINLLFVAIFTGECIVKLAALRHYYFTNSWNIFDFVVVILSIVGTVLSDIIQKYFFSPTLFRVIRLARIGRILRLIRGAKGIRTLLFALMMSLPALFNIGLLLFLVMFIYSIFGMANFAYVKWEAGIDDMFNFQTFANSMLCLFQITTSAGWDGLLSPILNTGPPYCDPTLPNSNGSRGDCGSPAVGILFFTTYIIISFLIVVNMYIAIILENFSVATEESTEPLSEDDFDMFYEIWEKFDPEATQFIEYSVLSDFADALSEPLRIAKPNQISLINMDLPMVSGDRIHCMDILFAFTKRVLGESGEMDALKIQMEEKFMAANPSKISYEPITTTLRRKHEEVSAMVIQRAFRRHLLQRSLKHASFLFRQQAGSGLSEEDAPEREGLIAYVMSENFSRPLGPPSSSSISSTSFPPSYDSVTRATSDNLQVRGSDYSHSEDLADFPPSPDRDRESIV

With `CC[C@H](C)[C@@H]1NC(=O)[C@@H]2CSSC[C@@H]3NC(=O)[C@H](C(C)C)NC(=O)[C@H](CC(C)C)NC(=O)[C@H](CC(N)=O)NC(=O)[C@@H]4CCCN4C(=O)[C@H](CCCNC(=N)N)NC(=O)[C@H](CSSC[C@H](NC(=O)[C@@H](N)CC(=O)O)C(=O)N[C@@H](CC(C)C)C(=O)NCC(=O)N[C@@H](Cc4ccccc4)C(=O)N[C@@H](CCSC)C(=O)N[C@@H](CCCNC(=N)N)C(=O)N[C@@H](CCCCN)C(=O)N2)NC(=O)[C@H](CSSC[C@@H](C(=O)N[C@@H](CCCCN)C(=O)N[C@@H](CCCCN)C(=O)N[C@H](C(=O)N[C@@H](Cc2ccccc2)C(N)=O)C(C)C)NC(=O)[C@H](Cc2c[nH]c4ccccc24)NC(=O)[C@H](CCCCN)NC(=O)[C@H](Cc2cnc[nH]2)NC(=O)[C@H]([C@@H](C)O)NC(=O)[C@H](CCCNC(=N)N)NC(=O)[C@H](CO)NC3=O)NC(=O)[C@H](CCCCN)NC(=O)[C@H](CC(=O)O)NC(=O)[C@H](CC(N)=O)NC(=O)[C@H](CC(=O)O)NC(=O)[C@@H]2CCCN2C1=O` (H-DCLGFMRKCIPDNDKCCRPNLVCSRTHKWCKKVF-NH2; disulfide 2-17, 9-23, 16-30), the pIC50 was less than 5.30 in assay [1] and less than 5.31 in assay [2].

For the compound `CC[C@H](C)[C@@H]1NC(=O)[C@@H]2CSSC[C@@H]3NC(=O)[C@H](C(C)C)NC(=O)[C@H](CC(C)C)NC(=O)[C@H](CC(N)=O)NC(=O)[C@@H]4CCCN4C(=O)[C@H](CCCNC(=N)N)NC(=O)[C@H](CSSC[C@H](NC(=O)[C@@H](N)CC(=O)O)C(=O)N[C@@H](CC(C)C)C(=O)NCC(=O)N[C@@H](Cc4ccccc4)C(=O)N[C@@H](CCSC)C(=O)N[C@@H](CCCNC(=N)N)C(=O)N[C@@H](CCCCN)C(=O)N2)NC(=O)[C@H](CSSC[C@@H](C(=O)N[C@@H](CCCCN)C(=O)N[C@@H](Cc2ccc(O)cc2)C(=O)N[C@@H](CCCCN)C(=O)N[C@@H](Cc2ccccc2)C(N)=O)NC(=O)[C@H](Cc2c[nH]c4ccccc24)NC(=O)[C@H](CCCCN)NC(=O)[C@H](Cc2cnc[nH]2)NC(=O)[C@H]([C@@H](C)O)NC(=O)[C@H](CCCNC(=N)N)NC(=O)[C@H](CO)NC3=O)NC(=O)[C@H](CCCCN)NC(=O)[C@H](CC(=O)O)NC(=O)[C@H](CC(N)=O)NC(=O)[C@H](CC(=O)O)NC(=O)[C@@H]2CCCN2C1=O` (H-DCLGFMRKCIPDNDKCCRPNLVCSRTHKWCKYKF-NH2; disulfide 2-17, 9-23, 16-30), the pIC50 in assay [1] was less than 5.30; in assay [2], 7.30.

Take `CC[C@H](C)[C@@H]1NC(=O)[C@@H]2CSSC[C@@H]3NC(=O)[C@H](C(C)C)NC(=O)[C@H](CC(C)C)NC(=O)[C@H](CC(N)=O)NC(=O)[C@@H]4CCCN4C(=O)[C@H](CCCNC(=N)N)NC(=O)[C@H](CSSC[C@H](NC(=O)[C@@H](N)CC(=O)O)C(=O)N[C@@H](CC(C)C)C(=O)NCC(=O)N[C@@H](Cc4ccccc4)C(=O)N[C@@H](CCSC)C(=O)N[C@@H](CCCNC(=N)N)C(=O)N[C@@H](CCCCN)C(=O)N2)NC(=O)[C@H](CSSC[C@@H](C(=O)N[C@@H](CCCCN)C(=O)N[C@@H](Cc2ccc(O)cc2)C(=O)N[C@H](C(=O)N[C@@H](CCC(=O)O)C(N)=O)C(C)C)NC(=O)[C@H](Cc2c[nH]c4ccccc24)NC(=O)[C@H](CCCCN)NC(=O)[C@H](Cc2cnc[nH]2)NC(=O)[C@H]([C@@H](C)O)NC(=O)[C@H](CCCNC(=N)N)NC(=O)[C@H](CO)NC3=O)NC(=O)[C@H](CCCCN)NC(=O)[C@H](CC(=O)O)NC(=O)[C@H](CC(N)=O)NC(=O)[C@H](CC(=O)O)NC(=O)[C@@H]2CCCN2C1=O` (H-DCLGFMRKCIPDNDKCCRPNLVCSRTHKWCKYVE-NH2; disulfide 2-17, 9-23, 16-30): the negative-log IC50 (pIC50) in assay [1] and in assay [2] was less than 5.30 each time.

As to `CC[C@H](C)[C@@H]1NC(=O)[C@@H]2CSSC[C@@H]3NC(=O)[C@H](C(C)C)NC(=O)[C@H](CC(C)C)NC(=O)[C@H](CC(N)=O)NC(=O)[C@@H]4CCCN4C(=O)[C@H](CCCNC(=N)N)NC(=O)[C@H](CSSC[C@H](NC(=O)[C@@H](N)CC(=O)O)C(=O)N[C@@H](CC(C)C)C(=O)NCC(=O)N[C@@H](Cc4ccccc4)C(=O)N[C@@H](CCSC)C(=O)N[C@@H](CCCNC(=N)N)C(=O)N[C@@H](CCCCN)C(=O)N2)NC(=O)[C@H](CSSC[C@@H](C(=O)N[C@@H](CCCCN)C(=O)N[C@@H](Cc2ccc(O)cc2)C(=O)N[C@H](C(=O)N[C@@H](CCCCN)C(N)=O)C(C)C)NC(=O)[C@H](Cc2c[nH]c4ccccc24)NC(=O)[C@H](CCCCN)NC(=O)[C@H](Cc2cnc[nH]2)NC(=O)[C@H]([C@@H](C)O)NC(=O)[C@H](CCCNC(=N)N)NC(=O)[C@H](CO)NC3=O)NC(=O)[C@H](CCCCN)NC(=O)[C@H](CC(=O)O)NC(=O)[C@H](CC(N)=O)NC(=O)[C@H](CC(=O)O)NC(=O)[C@@H]2CCCN2C1=O` (H-DCLGFMRKCIPDNDKCCRPNLVCSRTHKWCKYVK-NH2; disulfide 2-17, 9-23, 16-30), the negative logarithm of the IC50 (pIC50) in assay [1] and in assay [2] was less than 5.30 each time.

In the case of `CC[C@H](C)[C@@H]1NC(=O)[C@@H]2CSSC[C@@H]3NC(=O)[C@H](C(C)C)NC(=O)[C@H](CC(C)C)NC(=O)[C@H](CC(N)=O)NC(=O)[C@@H]4CCCN4C(=O)[C@H](CCCNC(=N)N)NC(=O)[C@H](CSSC[C@H](NC(=O)[C@@H](N)CC(=O)O)C(=O)N[C@@H](CC(C)C)C(=O)NCC(=O)N[C@@H](Cc4ccccc4)C(=O)N[C@@H](CCSC)C(=O)N[C@@H](CCCNC(=N)N)C(=O)N[C@@H](CCCCN)C(=O)N2)NC(=O)[C@H](CSSC[C@@H](C(=O)N[C@@H](CCCCN)C(=O)N[C@@H](Cc2ccc(O)cc2)C(=O)N[C@H](C(=O)N[C@@H](CCCNC(=N)N)C(N)=O)C(C)C)NC(=O)[C@H](Cc2c[nH]c4ccccc24)NC(=O)[C@H](CCCCN)NC(=O)[C@H](Cc2cnc[nH]2)NC(=O)[C@H]([C@@H](C)O)NC(=O)[C@H](CCCNC(=N)N)NC(=O)[C@H](CO)NC3=O)NC(=O)[C@H](CCCCN)NC(=O)[C@H](CC(=O)O)NC(=O)[C@H](CC(N)=O)NC(=O)[C@H](CC(=O)O)NC(=O)[C@@H]2CCCN2C1=O` (H-DCLGFMRKCIPDNDKCCRPNLVCSRTHKWCKYVR-NH2; disulfide 2-17, 9-23, 16-30), the negative logarithm of the IC50 (pIC50) in assay [1] is less than 5.30; in assay [2] it was 5.63.

With `CC[C@H](C)[C@@H]1NC(=O)[C@@H]2CSSC[C@@H]3NC(=O)[C@H](C(C)C)NC(=O)[C@H](CC(C)C)NC(=O)[C@H](CC(N)=O)NC(=O)[C@@H]4CCCN4C(=O)[C@H](CCCNC(=N)N)NC(=O)[C@H](CSSC[C@H](NC(=O)[C@@H](N)CC(=O)O)C(=O)N[C@@H](CC(C)C)C(=O)NCC(=O)N[C@@H](Cc4ccccc4)C(=O)N[C@@H](CCSC)C(=O)N[C@@H](CCCNC(=N)N)C(=O)N[C@@H](CCCCN)C(=O)N2)NC(=O)[C@H](CSSC[C@@H](C(=O)N[C@@H](CCCCN)C(=O)N[C@@H](Cc2ccc(O)cc2)C(=O)N[C@H](C(=O)N[C@@H](Cc2c[nH]c4ccccc24)C(N)=O)C(C)C)NC(=O)[C@H](Cc2c[nH]c4ccccc24)NC(=O)[C@H](CCCCN)NC(=O)[C@H](Cc2c[nH]cn2)NC(=O)[C@H]([C@@H](C)O)NC(=O)[C@H](CCCNC(=N)N)NC(=O)[C@H](CO)NC3=O)NC(=O)[C@H](CCCCN)NC(=O)[C@H](CC(=O)O)NC(=O)[C@H](CC(N)=O)NC(=O)[C@H](CC(=O)O)NC(=O)[C@@H]2CCCN2C1=O` (H-DCLGFMRKCIPDNDKCCRPNLVCSRTHKWCKYVW-NH2; disulfide 2-17, 9-23, 16-30), the pIC50 was less than 5.30 in assay [1] and 6.57 in assay [2].

As to `CC[C@H](C)[C@@H]1NC(=O)[C@@H]2CSSC[C@@H]3NC(=O)[C@H](C(C)C)NC(=O)[C@H](CC(C)C)NC(=O)[C@H](CC(N)=O)NC(=O)[C@@H]4CCCN4C(=O)[C@H](CCCNC(=N)N)NC(=O)[C@H](CSSC[C@H](NC(=O)[C@@H](N)CC(=O)O)C(=O)N[C@@H](CC(C)C)C(=O)NCC(=O)N[C@@H](Cc4ccccc4)C(=O)N[C@@H](CCSC)C(=O)N[C@@H](CCCNC(=N)N)C(=O)N[C@@H](CCCCN)C(=O)N2)NC(=O)[C@H](CSSC[C@@H](C(=O)N[C@@H](CCCCN)C(=O)N[C@@H](Cc2ccc(O)cc2)C(=O)N[C@@H](Cc2cccc4ccccc24)C(=O)N[C@@H](Cc2ccccc2)C(N)=O)NC(=O)[C@H](Cc2c[nH]c4ccccc24)NC(=O)[C@H](CCCCN)NC(=O)[C@H](Cc2cnc[nH]2)NC(=O)[C@H]([C@@H](C)O)NC(=O)[C@H](CCCNC(=N)N)NC(=O)[C@H](CO)NC3=O)NC(=O)[C@H](CCCCN)NC(=O)[C@H](CC(=O)O)NC(=O)[C@H](CC(N)=O)NC(=O)[C@H](CC(=O)O)NC(=O)[C@@H]2CCCN2C1=O` (H-DCLGFMRKCIPDNDKCCRPNLVCSRTHKWCKY[1Nal]F-NH2; disulfide 2-17, 9-23, 16-30), the negative logarithm of the IC50 (pIC50) in assay [1] was less than 5.30; in assay [2], 7.15.

As to `CC[C@H](C)[C@@H]1NC(=O)[C@@H]2CSSC[C@@H]3NC(=O)[C@H](C(C)C)NC(=O)[C@H](CC(C)C)NC(=O)[C@H](CC(N)=O)NC(=O)[C@@H]4CCCN4C(=O)[C@H](CCCNC(=N)N)NC(=O)[C@H](CSSC[C@H](NC(=O)[C@@H](N)CC(=O)O)C(=O)N[C@@H](CC(C)C)C(=O)NCC(=O)N[C@@H](Cc4ccccc4)C(=O)N[C@@H](CCSC)C(=O)N[C@@H](CCCNC(=N)N)C(=O)N[C@@H](CCCCN)C(=O)N2)NC(=O)[C@H](CSSC[C@@H](C(=O)N[C@@H](CCCNC(=N)N)C(=O)N[C@@H](Cc2ccc(O)cc2)C(=O)N[C@H](C(=O)N[C@@H](Cc2ccccc2)C(N)=O)C(C)C)NC(=O)[C@H](Cc2c[nH]c4ccccc24)NC(=O)[C@H](CCCCN)NC(=O)[C@H](Cc2cnc[nH]2)NC(=O)[C@H]([C@@H](C)O)NC(=O)[C@H](CCCNC(=N)N)NC(=O)[C@H](CO)NC3=O)NC(=O)[C@H](CCCCN)NC(=O)[C@H](CC(=O)O)NC(=O)[C@H](CC(N)=O)NC(=O)[C@H](CC(=O)O)NC(=O)[C@@H]2CCCN2C1=O` (H-DCLGFMRKCIPDNDKCCRPNLVCSRTHKWCRYVF-NH2; disulfide 2-17, 9-23, 16-30), the negative-log IC50 (pIC50) in assay [1] was less than 5.30; in assay [2], 6.02.
